TRPC6 inhibitor = mouse TRPC6 channel inhibition | HEK293-TRPC6, membrane potential dye, ACh-evoked depolarization; stronger effect = lower value | Q61143 | 310,000 compounds, 1.1% hits | B-score at 10 µM | AID 2553;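 active = B-score under library mean minus 3 SD, initial fluorescence not abnormally high, positive integrated signal ratio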;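 note: B-score derived from integrated fluorescence ratio over the kinetic read; more negative B-score means stronger inhibition of depolarization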
Target sequence (Q61143 whole entry, looked up): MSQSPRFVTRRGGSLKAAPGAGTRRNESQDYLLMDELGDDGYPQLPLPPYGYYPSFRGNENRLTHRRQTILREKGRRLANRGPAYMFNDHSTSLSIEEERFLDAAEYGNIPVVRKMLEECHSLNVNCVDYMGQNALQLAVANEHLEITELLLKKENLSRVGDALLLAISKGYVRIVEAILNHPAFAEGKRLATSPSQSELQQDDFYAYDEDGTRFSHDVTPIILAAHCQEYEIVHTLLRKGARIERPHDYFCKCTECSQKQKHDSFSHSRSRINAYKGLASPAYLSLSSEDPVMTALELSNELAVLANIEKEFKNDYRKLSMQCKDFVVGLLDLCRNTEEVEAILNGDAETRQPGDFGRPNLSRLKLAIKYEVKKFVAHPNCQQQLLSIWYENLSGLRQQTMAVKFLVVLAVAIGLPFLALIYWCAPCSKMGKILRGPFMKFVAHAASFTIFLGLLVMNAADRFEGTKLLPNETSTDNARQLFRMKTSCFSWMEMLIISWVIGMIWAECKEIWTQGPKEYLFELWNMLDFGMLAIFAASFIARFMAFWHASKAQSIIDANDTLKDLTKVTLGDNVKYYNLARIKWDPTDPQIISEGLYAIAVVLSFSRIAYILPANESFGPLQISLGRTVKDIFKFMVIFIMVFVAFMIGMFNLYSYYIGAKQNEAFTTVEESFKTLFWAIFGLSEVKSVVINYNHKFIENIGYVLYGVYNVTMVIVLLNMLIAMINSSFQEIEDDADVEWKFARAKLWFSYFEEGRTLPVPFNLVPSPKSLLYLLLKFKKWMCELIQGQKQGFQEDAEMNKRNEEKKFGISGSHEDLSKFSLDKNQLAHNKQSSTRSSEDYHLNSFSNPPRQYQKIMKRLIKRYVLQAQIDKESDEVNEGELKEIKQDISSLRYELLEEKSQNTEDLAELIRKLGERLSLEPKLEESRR
TRPC6 activator = mouse TRPC6 channel activation; 310,000 compounds, 0.13% hits; B-score at 10 µM; HEK293-TRPC6 membrane potential dye fluorescence; stronger effect = higher value; AID 2550;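 active = B-score of the integrated fluorescence ratio above library mean plus 3 SD, and starting fluorescence ratio within library mean plus 5 SD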;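 note: higher score means more depolarization so channel activation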
TRPC4 agonist = activators of mouse TRPC4 channel. HEK293 TRPC4beta/mu-opioid, Fluo4 calcium fluorescence; stronger effect = higher value. 310,000 compounds, 0.49% hits. Q9QUQ5. B-score at 10 µM. AID 2237;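 active = B-score above 5 SD of library B-scores, and initial fluorescence ratio not above library mean plus 5 SD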;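 note: positive B-score marks a calcium rise read as TRPC4 activation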
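Assay system: HEK293 stable line with TRPC4beta plus mu-opioid receptor. Times: dye 45 min RT, read 110 s. Measured by: kinetic Fluo4 calcium fluorescence. Measure: B score of integrated ratio. Controls: assay buffer as low control, maximal DAMGO as high control.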
TRPC4 inh = inhibitors of mouse TRPC4 channel; HEK293 TRPC4beta/mu-opioid, DAMGO-evoked Fluo4 calcium flux; stronger effect = lower value; B-score at 10 µM; 300,000 compounds, 0.39% hits;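 active = B-score over 3 SD under the library average, no early fluorescence shift, positive overall ratio signal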
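Assay system: HEK293 cells with stable TRPC4beta plus mu-opioid receptor expression; Probe or stimulus: DAMGO in two steps, submaximal then maximal; Dosing: single-point compound dosing; Measured by: Fluo4 calcium-dye fluorescence, kinetic read; Read-out basis: B score from integrated Fluo4 fluorescence ratio.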
TRPC4 PAM = allosteric potentiators of mouse TRPC4 channel; HEK293 TRPC4beta/mu-opioid, DAMGO EC20, Fluo-4 Ca2+ flux; stronger effect = higher value; 310,000 compounds, 0.42% hits; Q9QUQ5; B-score at 10 µM;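 active = B-score of calcium response area above 5 SD of library B-scores, with initial fluorescence ratio within 5 SD of library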
Of the large screens only hits and unclear results are named; the others gave an inactive call. In the library only some 2.3% were active in any assay of this set; here they are far more common.

COc1ccc(C(CNC(=O)c2cc(SC)ccc2Cl)N(C)C)cc1 (centres undefined)	TRPC4 agonist 118
Cc1ccc(S(=O)(=O)c2c(C)cc(C)nc2N2CCCCC2)cc1	none
CN(C)/C=C/C(=O)c1ccc(Oc2ccccc2)cc1	none
Cc1ccc(C)c(OCCCCCn2ccnc2)c1	TRPC4 agonist 169
CCN1CCN(c2ccc(S(=O)(=O)N3CCOCC3)cc2NC(=O)c2ccc(Cl)s2)CC1	none
CCCn1c(=O)c(C(=O)NCCc2ccc(OC)cc2)c(O)c2ccccc21	none
O=C1c2ccccc2C(=O)c2c1ccc(C(=O)N1CCCCC1)c2NCCO	none
O=C(O)c1ccc(N2CC3CC(C2)c2cccc(=O)n2C3)c(NS(=O)(=O)c2cccc(C(F)(F)F)c2)c1 (centres undefined)	none
CCOC(=O)C1=C(Cc2ccc(C)cc2)C(=O)c2ccccc2C1=O	TRPC6 activator 13
COCC1CCCCN1C(=O)c1ccc(OC)c(OC2CCN(C(C)C)CC2)c1 (centres undefined)	none
COc1cc2c(cc1NC(=O)Nc1ccc(C)cc1)oc1ccccc12	none
CC(C)(C)c1cc(O)c(C(C)(C)C)cc1O	TRPC4 agonist 94
Cc1cccc(N/C(N)=N/c2nc(C)cc(C)n2)c1	none
COC(=O)c1cccc(NC(=O)CC2NCCNC2=O)c1 (centres undefined)	none
Cc1ccc(OCCn2ccnc2)c([N+](=O)[O-])c1	none
CCn1c(SCC(=O)Nc2ccccc2OC)nc(O)cc1=O	none
Cc1cc(S(=O)(=O)Nc2ccc(C(=O)NCC(C)(C)N3CCOCC3)cc2)ccc1F	none
Cc1ccsc1/C=N/Nc1ncc(Cl)cc1Cl	TRPC4 PAM 10
CC1=NNC(=O)/C1=C\c1cn(-c2ccccc2)nc1-c1ccccc1	TRPC4 PAM 10
CN(Cc1ccccc1F)C(=O)COc1ccc(C(=O)c2ccccc2)cc1	none
Fc1ccc(Nc2ncnc3sc4c(c23)CCC4)cc1	TRPC4 PAM 66
Cc1ccc(C(=O)Nc2ccc(N3CCN(S(C)(=O)=O)CC3)cc2)cc1C	none
COc1ccc(CNC(=O)C(C)NCc2ccc(S(N)(=O)=O)cc2)cc1 (centres undefined)	TRPC4 inh -8
CC(C)CN(C(=O)c1ccc(F)cc1F)c1c(N)n(CC(C)C)c(=O)[nH]c1=O	none
CCOc1cccc(Nc2ccc([N+](=O)[O-])cn2)c1	none
Cc1cc(C(C)(C)C)cc(S(=O)(=O)Nc2cccc(C(=O)O)c2)c1C	TRPC4 PAM 16
c1ccc(-c2ncc(CN3CCN(c4ccccn4)CC3)[nH]2)cc1	TRPC4 inh -6
CN(C)CCCNc1oc(-c2ccccc2)nc1C#N	none
O=C1CC(c2cccc([N+](=O)[O-])c2)c2ccc3ccccc3c2N1 (centres undefined)	TRPC4 PAM 11
COc1ccc(C=O)cc1Cn1ccnc1	none
Cc1cc(C)cc(N/C(N)=N/c2nc(C)cc(C)n2)c1	TRPC4 inh -6
O=C(Nc1ccc(F)cc1)C1CCC(CNc2c(N3CCCCC3)c(=O)c2=O)CC1 (centres undefined)	none
CN(CCc1ccccn1)S(=O)(=O)c1ccccc1F	TRPC4 agonist 79
COc1cccc(CNCc2ccc(OC)c3ccccc23)c1OC	none
CCCCN(CC)CCCNC(=O)c1csc2c1CCCCC2	TRPC4 agonist 111
COc1cc(C=O)ccc1OC(=O)c1ccc(C(C)C)cc1	TRPC4 inh -6
COC(=O)NCC(c1ccc2c(c1)OCO2)N1CCN(c2ccccc2)CC1 (centres undefined)	TRPC4 agonist 169
CCNC(=O)N1c2ccc(OCC)cc2C(C)=CC1(C)C	TRPC4 inh -7
CCCCC[C@H]1CN(Cc2ccccc2)C(=O)[C@@H]1CC(=O)NCc1ccc(OC)cc1	none
O=C(O)CN1C(=O)C2C3C=CC(C3)C2C1=O (centres undefined)	none
COc1ccc(-c2nnc(SCc3ccc(C(=O)O)cc3)n2C)cc1OC	none
COc1ccc(-n2cc(CN(C)C(C)c3ccncn3)c(-c3cccc(F)c3)n2)cc1 (centres undefined)	TRPC4 inh -8
CCc1ccc(-c2nc(CN3CCC(C(=O)NCc4ccccc4OC)CC3)c(C)o2)cc1	none
CC(=O)NC(CC(=O)NCC(c1ccco1)N(C)C)c1ccccc1 (centres undefined)	TRPC4 agonist 92
O=C(CN1CCCCC1)N=Nc1c(O)[nH]c2ccccc12	TRPC4 inh -8
CC(C)(C)CC(C)(C)NCC(=O)Nc1c2c(nc3ccccc13)CCC2	none
Cc1nc(NC(=O)CCc2ccccc2)sc1C	none
OCCNc1nc(NCc2ccccc2)c2ccccc2n1	TRPC4 inh -6
CC(=O)Nc1ccc(C(=O)OCCc2ccccc2)cc1	none
OCCNC(=S)Nc1cc(Cl)cc(Cl)c1	none
c1ccc(CN2CCN(Cc3c[nH]c4ccccc34)CC2)cc1	TRPC4 inh -6
COc1ccc2cc3cc(C(=O)NCCN4CCN(Cc5ccccc5)CC4)oc3nc2c1	TRPC4 inh -6
CC1CCCN(CCCNC(=O)c2ccc3c(c2)N(Cc2ccccc2F)C(=O)c2ccccc2S3(=O)=O)C1 (centres undefined)	TRPC4 agonist 114
O=C(CN1CCN(Cc2ccccc2)CC1)N=Nc1c(O)[nH]c2ccccc12	none
CC(=O)c1cccc(NC(=O)CC2Oc3ccc(C)cc3NC2=O)c1 (centres undefined)	none
COc1ccc(C2C(C(C)=O)=C(O)C(=O)N2c2ccc(Br)cc2)cc1 (centres undefined)	TRPC4 inh -5
CCC(C)NCCOCCOc1ccccc1-c1ccccc1 (centres undefined)	TRPC4 inh -7
CCOC(=O)c1nc(NCc2ccccc2)sc1C	none
CCN(CC)CCn1c(=N)n(CC(O)COc2cccc(C)c2)c2ccccc21 (centres undefined)	TRPC4 inh -5
COc1ccc(-n2cc(CN(C)CCO)c(-c3cccc(F)c3)n2)cc1	none
CC1=NN(c2ccccc2)C(=O)/C1=C/c1ccc(Cl)cc1	TRPC4 PAM 10
O=C(N/N=C/c1cn(-c2cccs2)nc1-c1ccccc1)c1ccccc1Br	TRPC4 PAM 14
COC(=O)c1ccccc1OCCCN(C)C	TRPC4 PAM 11

Source: PubChem
